In ChEMBL document CHEMBL1137290, “Design, synthesis, and biological evaluation of a new class of small molecule peptide mimetics targeting the melanocortin receptors” (Bioorg Med Chem Lett, 2006) one finds IC50, Activity and EC50 data, which are given here for nine compounds.

The target in test [1] is T1, Melanocyte-stimulating hormone receptor (Homo sapiens, UniProt Q01726). Put plainly: Displacement of [125I]NDP-alpha-MSH from human MC1R expressed in HEK293 cells. Type of test: cell-based. A general note: Displacement assays read how much labelled ligand stays bound in the presence of the test substance.
Target sequence in this assay (Q01726 whole entry): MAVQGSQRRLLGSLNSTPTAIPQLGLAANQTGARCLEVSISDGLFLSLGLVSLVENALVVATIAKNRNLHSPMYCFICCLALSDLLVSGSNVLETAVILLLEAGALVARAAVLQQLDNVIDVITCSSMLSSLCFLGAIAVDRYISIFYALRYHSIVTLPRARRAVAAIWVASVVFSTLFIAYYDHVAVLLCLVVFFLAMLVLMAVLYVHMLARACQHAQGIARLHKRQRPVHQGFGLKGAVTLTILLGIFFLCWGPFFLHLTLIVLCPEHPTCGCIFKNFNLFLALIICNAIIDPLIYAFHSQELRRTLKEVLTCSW
Test [2] deals with T2, Melanocortin receptor 3 (Homo sapiens, UniProt P41968). In words: Displacement of [125I]NDP-alpha-MSH from human MC3R expressed in HEK293 cells. It counts as cell-based.
Test [3] has as its target T3, Melanocortin receptor 4 (Homo sapiens, UniProt P32245). Put plainly: Displacement of [125I]NDP-alpha-MSH from human MC4R expressed in HEK293 cells. It counts as cell-based.
Test [4] has as its target T4, Melanocortin receptor 5 (Homo sapiens, UniProt P33032). Put plainly: Displacement of [125I]NDP-alpha-MSH from human MC5R expressed in HEK293 cells. Type of test: cell-based.
The target of test [5] is T4, Melanocortin receptor 5. Put plainly: Displacement of [125I]NDP-alpha-MSH from human MC5R expressed in HEK293 cells relative to MT-II. It counts as cell-based. The essentials: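 Binding efficiency was measured on whole HEK293 cells expressing hMC5R, by competition with 125I-NDP-α-MSH. It is the maximum radioligand displacement by the test compound divided by the maximum displacement caused by excess MT-II.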

The target in test [6] is T1, Melanocyte-stimulating hormone receptor. In words: Activity at human MC1R expressed in HEK293 cells assessed by measuring intracellular cAMP accumulation. Type of test: functional, cell-based. The essentials: (§1)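 Whole HEK293 cells expressing the human melanocortin receptor were incubated with ligand, and the cAMP they produced was measured as the read-out of adenylate cyclase activation.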
(cAMP levels reflect the balance of adenylyl cyclase and phosphodiesterase activity.)
Target sequence in this assay (Q01726 whole entry): as above

For test [7], the target named is T2, Melanocortin receptor 3. Put plainly: Activity at human MC3R expressed in HEK293 cells assessed by measuring intracellular cAMP accumulation. It counts as functional, cell-based. The essentials: as §1
Test [8] has as its target T4, Melanocortin receptor 5. In words: Activity at human MC5R expressed in HEK293 cells assessed by measuring intracellular cAMP accumulation. It counts as functional, cell-based. The essentials:
as §1

Test [9] deals with T3, Melanocortin receptor 4. In words: Activity at human MC4R expressed in HEK293 cells assessed by measuring intracellular cAMP accumulation. It counts as functional, cell-based. The essentials:
as §1

The target of test [10] is T1, Melanocyte-stimulating hormone receptor. In words: Activity at human MC1R expressed in HEK293 cells assessed as activation of adenylate cyclase. It counts as functional, cell-based. Details: concentration or dose not given beside the values. The essentials: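 Whole HEK293 cells expressing the human melanocortin receptor were incubated with ligand, and the cAMP they produced was measured as the read-out of adenylate cyclase activation. EC50 is the concentration giving 50% of maximal intracellular cAMP accumulation.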
Target sequence in this assay (Q01726 whole entry, looked up): as the sequence (Q01726 whole entry) above

For test [11], the target named is T2, Melanocortin receptor 3. Put plainly: Activity at human MC3R expressed in HEK293 cells assessed as activation of adenylate cyclase. It counts as functional, cell-based. Also on record: concentration or dose not given beside the values. The essentials:
as §1

For test [12], the target named is T4, Melanocortin receptor 5. In words: Activity at human MC5R expressed in HEK293 cells assessed as activation of adenylate cyclase. It counts as functional, cell-based. Also on record: concentration or dose not given beside the values. The essentials:
as §1

The target of test [13] is T3, Melanocortin receptor 4. In words: Activity at human MC4R expressed in HEK293 cells assessed as activation of adenylate cyclase. Type of test: functional, cell-based. Details: concentration or dose not given beside the values. The essentials: as §1
Test [14] concerns the target T1, Melanocyte-stimulating hormone receptor. In words: Displacement of [125I]NDP-alpha-MSH from human MC1R expressed in HEK293 cells relative to MT-II. Type of test: cell-based.
Target sequence in this assay (Q01726 whole entry, looked up): as the sequence (Q01726 whole entry) above

T3 sequence (P32245 whole entry): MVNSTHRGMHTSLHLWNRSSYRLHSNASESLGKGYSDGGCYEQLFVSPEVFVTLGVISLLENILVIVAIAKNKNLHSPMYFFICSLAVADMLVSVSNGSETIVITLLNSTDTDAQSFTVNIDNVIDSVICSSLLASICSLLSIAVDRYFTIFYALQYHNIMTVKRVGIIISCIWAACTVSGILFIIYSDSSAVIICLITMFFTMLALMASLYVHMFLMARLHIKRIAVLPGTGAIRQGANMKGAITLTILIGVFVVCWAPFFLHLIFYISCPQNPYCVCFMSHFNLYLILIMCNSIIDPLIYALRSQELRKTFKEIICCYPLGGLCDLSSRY
T4 sequence (P33032 whole entry): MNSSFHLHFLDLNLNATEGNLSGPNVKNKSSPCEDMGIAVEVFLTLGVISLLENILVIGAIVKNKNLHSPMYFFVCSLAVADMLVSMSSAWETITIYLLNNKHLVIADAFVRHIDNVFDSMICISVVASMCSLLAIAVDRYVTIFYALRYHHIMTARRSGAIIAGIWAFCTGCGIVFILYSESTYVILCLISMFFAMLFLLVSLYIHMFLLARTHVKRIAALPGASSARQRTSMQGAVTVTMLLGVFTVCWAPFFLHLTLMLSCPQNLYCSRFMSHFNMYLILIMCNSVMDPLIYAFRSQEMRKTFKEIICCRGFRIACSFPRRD
T2 sequence (P41968 whole entry): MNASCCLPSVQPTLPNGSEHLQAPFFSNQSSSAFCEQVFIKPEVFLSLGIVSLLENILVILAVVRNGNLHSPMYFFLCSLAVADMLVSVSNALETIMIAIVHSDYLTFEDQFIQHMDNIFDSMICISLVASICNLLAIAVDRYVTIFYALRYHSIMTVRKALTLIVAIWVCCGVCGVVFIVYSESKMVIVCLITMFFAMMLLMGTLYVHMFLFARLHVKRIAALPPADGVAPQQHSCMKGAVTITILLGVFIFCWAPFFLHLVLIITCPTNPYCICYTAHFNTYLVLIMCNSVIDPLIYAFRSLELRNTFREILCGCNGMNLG

As usually defined, the IC50 is the concentration needed to halve the response being measured. Broadly, the EC50 is the concentration giving half of the maximal effect. As for `O=C(CCc1c[nH]c2ccccc12)N1C[C@@H]2CCCN2C[C@@H]1Cc1ccccc1`, the IC50 was over 10 µM in test [1], over 10 µM in test [2], over 10 µM in test [3] and 0.0008 µM in test [4]. The Activity in test [5] was found to be 50%; in [10], 0%; in test [11] it was 0%; in [12] it was 0%; in test [13], 0%. The EC50 in [6], in test [7], in [8] and in test [9] was over 10 µM each time.

Regarding `O=C(CCC(=O)N1C[C@@H]2CCCN2C[C@H]1Cc1ccccc1)NCCc1c[nH]c2ccccc12`, the IC50 in [1] is over 10 µM; in test [2] it was over 10 µM; in test [3], over 10 µM; in test [4], 0.0001 µM. Besides, the Activity in test [5] amounted to 60%; in test [10], 0%; in test [11], 0%; in test [12], 0%; in test [13], 0%. Also, the EC50 in test [6], in test [7], in [8] and in test [9] was over 10 µM each time.

`N=C(N)NCCC[C@H](NC(=O)CCc1c[nH]c2ccccc12)C(=O)N1C[C@@H]2CCCN2C[C@@H]1Cc1ccccc1`: the Activity in [5] came to 60%; in [10], 20%; in test [11], 0%; in test [12], 0%; in test [13], 0%.

With `O=C(CCC(=O)N1C[C@@H]2CCCN2C[C@@H]1Cc1ccccc1)NCCc1c[nH]c2ccccc12`, the half-maximal inhibitory concentration (IC50) in [1] was over 10 µM; in test [2], over 10 µM; in test [3], over 10 µM; in [4] it was 0.0005 µM. The Activity in test [5] is 50%; in [10], 0%; in test [11], 0%; in [12], 0%; in test [13] it was 0%. The EC50 in test [6], in test [7], in test [8] and in [9] was over 10 µM each time.

For `O=C(CCc1c[nH]c2ccccc12)N1C[C@@H]2CCCN2C[C@H]1Cc1ccccc1`, the IC50 in test [1] is 0.004 µM; in [2], 0.0012 µM; in test [3], over 10 µM; in test [4], over 10 µM. Moreover, the Activity in [14] was found to be 50%; in test [10] it was 0%; in [11], 0%; in [12] it was 0%; in [13] it was 0%. In addition, the 50% effective concentration (EC50) in test [6], in [7], in test [8] and in [9] was over 10 µM each time.

Take `O=C(Cc1ccccc1)N1C[C@@H]2CCCN2C[C@@H]1Cc1ccccc1`: the 50% inhibitory concentration (IC50) in test [1] is 0.0022 µM; in [2], 0.35 µM; in test [3] it was over 10 µM; in [4] it was over 10 µM. Moreover, the Activity in test [14] came to 80%; in [10], 0%; in test [11], 0%; in [12], 0%; in test [13] it was 30%. The EC50 in test [6] is over 10 µM; in [7], over 10 µM; in test [8] it was over 10 µM; in test [9], 0.0027 µM.

Consider `NC(N)=NCCC[C@H](NC(=O)CCc1c[nH]c2ccccc12)C(=O)N1C[C@@H]2CCCN2C[C@@H]1Cc1ccccc1`, for which the IC50 is over 10 µM in test [1], over 10 µM in test [2], over 10 µM in test [3] and 0.0001 µM in test [4]. Besides, the EC50 in [6], in [7], in test [8] and in [9] was over 10 µM each time.

Turning to `O=C(Cc1ccccc1)N1C[C@@H]2CCCN2C[C@H]1Cc1ccccc1`, the IC50 in [1] is 0.0013 µM; in [2] it was 0.005 µM; in test [3], 0.0012 µM; in [4], over 10 µM. Also, the Activity in test [14] was found to be 90%; in test [10], 0%; in [11], 0%; in test [12], 0%; in test [13], 0%. The EC50 in [6], in test [7], in [8] and in test [9] was over 10 µM each time.

Turning to `O=C(CCc1c[nH]c2ccccc12)NCCCCCC(=O)N1C[C@@H]2CCCN2C[C@@H]1Cc1ccccc1`, the IC50 in [1] is over 10 µM; in test [2] it was over 10 µM; in test [3], over 10 µM; in test [4] it was 0.0004 µM. Besides, the Activity in test [5] came out at 65%; in test [10] it was 0%; in [11], 0%; in test [12] it was 0%; in test [13] it was 0%. The EC50 in test [6], in test [7], in test [8] and in test [9] was over 10 µM throughout.
